KCNQ1 inh – human KCNQ1 channel inhibition; P51787; CHO-K1 KCNQ1, FluxOR thallium flux fluorescence; hits give high values; B-score at 10 µM; 1.3% of 310,000 active; AID 2642;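 active = compounds whose thallium flux B-score, printed positive for inhibition, exceeds three library SD while starting fluorescence stays within three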;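 also: channel opened by potassium depolarization with thallium stimulus after 20 min compound exposure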
KCNQ1 act – potentiates or activates the human KCNQ1 potassium channel | 0.35% of 310,000 active | CHO-K1 KCNQ1, thallium flux FluxOR fluorescence; hits give high values | B-score at 10 µM | P51787;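 active = fluorescence ratio B-score, a plate-corrected score, at least three library SD, with initial intensity B-score within 5 SD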
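Test system: CHO-K1 cells stably expressing KCNQ1 / Medium: assay buffer / Also added: depolarizing K+/Tl+ stimulus, K2SO4 and Tl2SO4 each 12.5 mM in 5x stock / Incubation: 90 min dye loading and 20 min compound exposure, both at room temperature / Signal: thallium influx via FluxOR fluorescence, kinetic imaging / Evaluation: B score of baseline-normalized fluorescence ratio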
hERG rescue – hERG (human) protection from proarrhythmic block; CHO-hERG, FluxOR thallium flux, dofetilide IC70 present; activation (rescue from dofetilide block), less the hit threshold, % at 10 µM; 0.51% of 310,000 active;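 active = activation above the mean of controls blocked by dofetilide plus 5 SD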;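 also: thallium influx through hERG after potassium depolarization seen as dye fluorescence rise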
Kir21 block – inhibitors of mouse Kir2.1 inward-rectifier potassium channel. P35561. HEK293-Kir2.1, FluxOR thallium flux fluorescence; hits give low values. B-score at 10 µM. 0.85% of 310,000 active. AID 1672;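 active = fluorescence ratio B-score at or below minus 3 SD of library scores, with starting-brightness B-score within 2 SD, cut at about -4.2 in these data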;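 also: channel flux triggered by added potassium and thallium sulfate stimulus; B-score of peak minus minimum fluorescence over baseline after thallium stimulus; more negative B-score means stronger Kir2.1 block with less thallium influx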
Target sequence (P35561 whole entry, looked up): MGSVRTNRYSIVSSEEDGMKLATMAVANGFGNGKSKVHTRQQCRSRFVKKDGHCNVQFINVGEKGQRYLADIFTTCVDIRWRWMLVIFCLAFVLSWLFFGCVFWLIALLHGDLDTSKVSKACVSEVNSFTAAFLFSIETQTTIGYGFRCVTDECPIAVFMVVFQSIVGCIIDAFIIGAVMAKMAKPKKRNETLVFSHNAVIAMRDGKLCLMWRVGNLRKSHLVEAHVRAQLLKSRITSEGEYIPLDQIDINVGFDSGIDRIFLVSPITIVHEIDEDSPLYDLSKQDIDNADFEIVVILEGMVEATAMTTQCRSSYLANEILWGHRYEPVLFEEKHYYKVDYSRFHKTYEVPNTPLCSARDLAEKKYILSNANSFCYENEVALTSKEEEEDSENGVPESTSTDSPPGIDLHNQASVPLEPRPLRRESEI
KCNK3 block – human KCNK3 channel inhibition, primary screen; O14649; CHO-KCNK3 thallium flux, FluxOR fluorescence; hits give low values; B-score at 10 µM; 0.84% of 340,000 active;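 active = B-score under library mean minus 4 SD, starting fluorescence ratio at most library mean plus 5 SD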;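 also: more negative B-score means stronger inhibition of thallium flux through KCNK3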
KCNK9 inh – human KCNK9 channel inhibition | Q9NPC2 | HEK293 KCNK9, FluxOR thallium flux fluorescence; hits give low values | B-score at 10 µM | 1.2% of 310,000 active;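 active = ratio B-score over 3 SD below the library mean, with starting fluorescence within 5 SD of its mean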;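 also: negative B-score means less thallium flux so channel inhibition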
Starred values were filed as active, the others as inactive; i = inactive; / = no result shown. A selection: hits, their analogues and other compounds. The true share with any hit is near 3.7%.

SMILES	KCNQ1 inh	KCNQ1 act	hERG rescue	Kir21 block	KCNK3 block	KCNK9 inh
Cc1nnc(SCC(=O)Nc2sc3c(c2C(N)=O)CCC(C)C3)[nH]c1=O (stereo not drawn)	/	/	/	/	i	/
FC(F)(F)c1cccc(NC(=S)NC2CCCC2)c1	i	i	-13.6	0.61	i	i
O=c1[nH]c(N/N=C\c2ccc3c(c2)OCO3)nc2ccccc12	i	i	-5.5	0.32	i	i
Cc1ccc(S(=O)(=O)N(C)c2ccc(OC(=O)c3cccs3)cc2)cc1	/	/	/	/	-9.53*	/
CCN(CC)P(=O)(Nc1ccc(C)cc1Br)c1ccc(N(C)C)cc1NC(=O)c1ccco1 (stereo not drawn)	7*	i	-17.3	1.06	i	i
CC(C)OC(=O)CSc1nnc(CNc2cccc(Cl)c2)n1C	i	i	-5.9	-2.44	i	i
CCCn1c(=O)c(C(=O)NCCc2ccc(Cl)cc2)c(O)c2ccccc21	7*	i	-7.2	-0.39	i	i
NC(=O)C1=C[C@H](c2ccc(C(F)(F)F)cc2)C[C@H](OCc2ccc(CO)cc2)O1	i	i	-9.7	-4.8*	i	i
CN1CC=C2C(C#N)=C(N)C(C#N)(C#N)[C@H](c3cccc(Cl)c3)C2C1 (stereo partly drawn)	8*	i	-11.1	-3.26	i	i
COc1cccc(CN(C)Cc2cc(=O)oc3cc(O)c(Cl)cc23)c1	i	i	-13.9	-0.17	i	i
Cc1ccc(C(C)C)c(OCCNC(=S)Nc2cccc3ccccc23)c1	8*	i	-9.2	-0.84	i	i
CC1CN(S(=O)(=O)c2ccc(C(=O)Nc3nnc(-c4ccccn4)o3)cc2)CC(C)O1 (stereo not drawn)	i	i	-8.0	-0.18	i	i
CC1CCCCN1C(=O)CSc1nc2c(c(=O)n(C)c(=O)n2C)n1C (stereo not drawn)	i	i	-8.6	0.3	i	i
Cc1cccc(CN2CCCC(C(=O)Nc3ccc(-c4cscn4)cc3)C2)c1 (stereo not drawn)	i	i	-9.8	-2.11	i	i
Cn1c(-c2ccc(Br)o2)nc2ccccc21	i	i	-6.9	-0.01	i	i
O=C(/C=C/c1cccc([N+](=O)[O-])c1)NCCSCc1c(Cl)cccc1Cl	i	i	-11.1	0.27	i	i
c1ccc(C(c2ccccc2)N2CCN(c3ccc4ccccc4n3)CC2)cc1	i	i	-10.0	-1.33	i	-7.76*
CC(CC(=O)Nc1ncc([N+](=O)[O-])s1)c1ccccc1 (stereo not drawn)	11*	i	-6.5	-0.02	i	i
COc1cc(F)c(S(=O)(=O)N2CCOc3ccccc32)cc1OC	i	i	-3.9	-5.26*	i	i
Cc1ccc2nc(C)c(CN3CCN(c4ccc([N+](=O)[O-])cc4Cl)CC3)n2c1	9*	i	-17.0	1.07	i	i
CC(C)C(C)NC(=O)CN1C(=O)NC(c2ccccc2)(c2ccccc2)C1=O (stereo not drawn)	i	i	-9.1	-0.06	i	i
Cc1ccc2cc(C#N)c(N3CCCC3)nc2c1C	i	i	-1.0	2.04	i	i
CCCCCCN1C=C/C(=C\C=C(C#N)C#N)c2ccccc21	i	i	-11.9	-1.75	i	-7.23*
CCCCCCCNC(=O)C1(CC2CC(c3ccc(Cl)cc3)=NO2)CCN(C(=O)Cc2ccc(F)cc2)CC1 (stereo not drawn)	i	i	-13.4	-0.72	i	i
Cc1ccccc1C(=O)Nc1cccc(NC(=O)c2ccc(F)cc2)c1	i	i	-2.5	0.08	i	i
SMILES	KCNQ1 inh	KCNQ1 act	hERG rescue	Kir21 block	KCNK3 block	KCNK9 inh
O=C(Nc1ccc([N+](=O)[O-])cn1)c1cc(-c2cccc(Cl)c2)nc2ccccc12	i	i	-27.5	-0.13	i	-7.13*
CC1(C)Cc2c(c(N3CCOCC3)nc3snc(N)c23)CO1	i	i	-19.9	-1.11	i	-7.01*
COC(=O)C1=CN(Cc2ccc(OC)cc2)C=C(C(=O)OC)C1c1cccs1	i	i	-8.9	0.01	i	-6.66*
CCOc1ccc(NC(=O)c2cn(-c3ccc(OCC)cc3)c(=O)c3cc(OC)c(OC)cc23)cc1	i	i	-9.8	-1.02	i	i
CCc1nc2sc3c(c2c(=O)n1NC(=O)CCl)CCCC3	i	i	-4.8	0.64	i	i
O=C(COC(=O)CNC(=O)c1ccccc1F)NC1CC1	/	/	/	/	i	/
CC1(C)CC(=O)C2=C(C1)OC1=C(C(=O)CC(C)(C)C1)C2c1ccc(O)c([N+](=O)[O-])c1	i	i	-7.1	1.77	i	i
CCOc1ccc(CCNC(=O)COC(=O)c2cccc(S(=O)(=O)N3CCCCC3)c2)cc1OCC	i	i	-18.4	0.17	i	-7.9*
O=C(NCc1ccccc1)c1sc(=S)n2c1[nH]c(=O)c1ccccc12	7*	i	-15.9	-1.93	i	i
COc1ccc(-c2nnn(CC(=O)N(Cc3ccccc3Cl)C(C(=O)NCC3CCCO3)c3ccco3)n2)cc1OC (stereo not drawn)	i	i	-20.5	-0.78	i	i
OC(CNC1CCCCCC1)COc1cccc2ccccc12 (stereo not drawn)	i	i	-11.8	-4.93*	i	i
CCCCCC[N+](C)(C)CC/C=C1/c2ccccc2Sc2ccc(Cl)cc21	i	i	-16.9	-3.78	i	-7.97*
Cc1ccc2c(c1)N(CC(=O)N1CCCCC1)C(=O)CO2	i	i	-6.1	0.47	i	i
CN(C)NC(=S)NC(=O)C12CC3CC(CC(C3)C1)C2	i	i	-8.1	1.92	i	i
C=C(C)C(=O)Nc1cccc(C2=NOC3(C2)C[C@H](C(N)=O)N(C(=O)/C=C/C)C3)c1 (stereo partly drawn)	i	i	-4.7	0.04	i	i
O=C(c1cc(COc2ccc3ncccc3c2)on1)N1CCC(O)CC1	i	i	-10.0	0.29	i	i
CCOC(=O)CS(=O)(=O)c1nc(-c2ccccc2)cc(C(F)(F)F)n1	i	i	-15.4	-7.09*	i	i
CC(C)c1cc(=O)oc2c3c4c(cc12)CCCN4CCC3	i	i	-12.8	-0.93	i	i
COc1ccc(-n2nc(C(=O)NCC(=O)Nc3cccc(Cl)c3)c3ccccc3c2=O)cc1	i	i	-4.8	-1.63	i	i
CCn1c2ccccc2c2cc(NC(=O)CNCC3CCCO3)ccc21 (stereo not drawn)	i	i	-13.4	-9.13*	i	i
CCCCNC(=S)NC(=O)c1ccc([N+](=O)[O-])cc1	i	10*	-2.4	-0.79	i	i
O=C(c1cn(-c2ccccc2)nc1-c1cccnc1)N1CCN(S(=O)(=O)c2cccc(F)c2)CC1	/	/	/	/	i	/
C(=C\c1ccccc1)/CSc1nnc(-c2cnccn2)n1Cc1ccco1	i	i	-10.8	-5.27*	i	i
Cc1cc(C)nc(/N=C(\NC(=O)C(C)(C)C)Nc2ccc(F)cc2)n1	i	i	-14.1	-0.99	i	i

Bioassay records deposited in PubChem BioAssay by Johns Hopkins Ion Channel Center.
